Measured values of several laboratories.
Lines come from different studies, so protocols differ.
Target: Serine/threonine-protein kinase PAK 1 (PAK1, Homo sapiens, UniProt Q13153)

CN(C)c1nccc(-c2cnc3ncccn23)n1
remaining binding (binding; 1 µM): 91%

Cc1cc(C)c(-n2ccn3nc(-c4cccnc4)cc23)cc1NC(=O)c1cc(C#N)cc(S(F)(F)(F)(F)F)c1
remaining binding (cell-free assay, competition with immobilised ligand; 0.1 µM): 82.2%

C[C@@H](c1ccc(-n2cnc3c(N)ncnc32)cc1)N1CCc2nn(C)c(Cc3ccccc3)c2C1=O
remaining binding (binding, competition with immobilised ligand; 0.1 µM): 97%

Cc1cnc(Nc2ccc(C(=O)N3CCC(N4CCCC4)CC3)cc2)nc1-c1cc2ccccc2s1
remaining binding (binding, competition with immobilised ligand; 1 µM): 98%

CO[C@H]1CC[C@H](CNc2ccc(S(=O)(=O)NC(=O)c3ccc(N4CCN(CC5=C(c6ccc(Cl)cc6)CC(C)(C)CC5)CC4)cc3Oc3cnc4[nH]ccc4c3)cc2[N+](=O)[O-])CC1
remaining binding (cell-free assay, competition with immobilised ligand; 1 µM): 78%

N#Cc1ccccc1CSc1nnc2c(n1)[nH]c1ccccc12
remaining binding (binding, competition with immobilised ligand; 10 µM): 80%

C[C@@H]1CN(c2ccc3ncc(-c4ccc5[nH]nc(C6CC6)c5c4)n3n2)C[C@H](C)O1
remaining binding (binding, competition with immobilised ligand; 50 nM): 100%

F[C@@H]1CCN(c2nccc(-c3cnn4ncccc34)n2)C1
remaining binding (binding; 1 µM): 100%

CN(C)C(=O)Cn1cc(-c2nc(C3(c4ccc(-c5cnc(N)nc5)cc4)CC3)no2)cn1
remaining binding (cell-free assay, competition with immobilised ligand; 1 µM): 100%

N[C@@H]1CCN(c2nccc(-c3cnn4ncccc34)n2)C1
remaining binding (binding; 1 µM): 100%

O=C(c1ccc(Nc2ncc(Cl)c(-c3ccc(Cl)s3)n2)cc1)N1CCC(N2CCCC2)CC1
remaining binding (binding, competition with immobilised ligand; 1 µM): 68%

CN(C)c1ncc(F)c(-c2cnn3ncccc23)n1
remaining binding (binding; 1 µM): 87%

O=C(NCCCN1CCOCC1)c1ccc(Nc2nccc(-c3cc4ccccc4s3)n2)cc1
remaining binding (binding, competition with immobilised ligand; 1 µM): 84%

O=C(Nc1c[nH]nc1C(=O)NC1CCNCC1)c1cc(F)cc(F)c1
remaining binding (binding, competition with immobilised ligand; 1 µM): 100%

FC(F)(F)c1ccc2c(c1)nc(-c1cccnc1)n2C1CC1
remaining binding (cell-free assay, competition with immobilised ligand; 1 µM): 100%

c1cncc(-c2cccc(Nc3nccc(NC4CCCCC4)n3)c2)c1
remaining binding (binding, competition with immobilised ligand; 10 µM): 85%

CNC(=O)[C@@H]1CC[C@@H](n2c(-c3ccc4cnccc4c3)nc3ccc(C(=O)NCc4cccc(C(N)=O)c4)cc32)C1
remaining binding (binding, competition with immobilised ligand; 1 µM): 100%

CO[C@@H](C)c1c(Nc2ccc([C@@H](N(C)C(=O)C3CCS(=O)(=O)CC3)C(F)(F)F)cc2)cnc2cc(Cl)nn12
remaining binding (cell-free assay, competition with immobilised ligand; 1 µM): 83%

CC1CCCN1c1nccc(-c2cnn3ncccc23)n1 (centres unmarked)
remaining binding (binding; 1 µM): 100%

C[C@H](c1ccnc(Nc2nc3ccc(-c4cc(N(C)C)ncn4)cc3[nH]2)c1)N1CCN(C(=O)CC(F)(F)F)CC1
remaining binding (cell-free assay, competition with immobilised ligand; 0.1 µM): 77%

COc1cnc(Nc2cccc(S(N)(=O)=O)c2)nc1N1CCN(c2ccccc2)CC1
remaining binding (binding, competition with immobilised ligand; 1 µM): 99%

COc1ccnn2ncc(-c3ccnc(N(C)C)n3)c12
remaining binding (binding; 1 µM): 79%

CN(C)c1ncnc(-c2ccc3nc(Nc4cc(CN5CCN(C(=O)CC(F)(F)F)CC5)ccn4)[nH]c3c2)c1Cl
remaining binding (cell-free assay, competition with immobilised ligand; 1 µM): 100%
